Results reported in ChEMBL document CHEMBL4257447, “Discovery of human lactate dehydrogenase A (LDHA) inhibitors as anticancer agents to inhibit the proliferation of MG-63 osteosarcoma cells” (Medchemcomm, 2017).
One block for each molecule: values may come before it. Active and inactive are the calls of the source. No cut-off for these calls is given here.

Experiments:
MG-63 [1] = assay: Growth inhibition of human MG63 cells at 10 uM after 72 hrs by MTT assay relative to control; assay type: functional; settings: for inhibition of growth at 10 µM: MG-63, 72 h, read-out: GI
Summary of the method: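 MG-63 cells (2500/well) were plated overnight. 10 μL of 100 μM working solution in PBS, diluted from 40 mM stock, was added for 72 h. MTT was added for 4 h, the solvent replaced with DMSO, and OD570 read as percent growth inhibition.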

[2] = biological target: L-lactate dehydrogenase A chain (Bos taurus, UniProt P19858); assay: Inhibition of bovine heart LDHA
[3] = biological target: T1, L-lactate dehydrogenase A chain (Homo sapiens, UniProt P00338); assay: Inhibition of human LDHA at 2 uM using pyruvate as substrate by monitoring the disappearance of NADH relative to control
[4] = biological target: T1, L-lactate dehydrogenase A chain; assay: Inhibition of human LDHA using pyruvate as substrate by monitoring the disappearance of NADH relative to control
[5] = biological target: T1, L-lactate dehydrogenase A chain; assay: Inhibition of LDHA in human MG63 cells assessed as decrease in extracellular acidification rate at 2 to 10 uM after 6 hrs by XF24 extracellular flux analyzer based assay; assay type: cell-based
Summary of the method: (§1)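 MG-63 cells (30 000/well) were pretreated for 6 h with a range of concentrations. OCR and ECAR were then measured on the XF24 extracellular flux analyzer.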

MG-63 [6] = assay: Induction of apoptosis in human MG63 cells assessed as necrotic cells at 10 uM after 24 hrs by annexin V-FITC/propidium iodide staining-based flow cytometric analysis (reference value: 0.8%); assay type: functional
MG-63 [7] = assay: Growth inhibition of human MG63 cells after 72 hrs by MTT assay; assay type: functional, cell-based; settings: MG-63, 72 h
Summary of the method: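 MG-63 cells (2500/well), grown in DMEM with 10% FBS at 37 °C and 5% CO2, plated overnight. They were then exposed for 72 h to eight concentrations (400 to 3.1 μM as listed), diluted in PBS from 40 mM stocks. MTT was added for 4 h and the formazan dissolved in DMSO, with OD read at 570 nm. EC50 is the mean of three independent experiments; cisplatin was the positive control.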

MG-63 [8] = assay: Induction of apoptosis in human MG63 cells assessed as late apoptotic cells at 10 uM after 24 hrs by annexin V-FITC/propidium iodide staining-based flow cytometric analysis (reference value: 3.2%); assay type: functional
MG-63 [9] = assay: Induction of apoptosis in human MG63 cells assessed as viable cells at 2 uM after 24 hrs by annexin V-FITC/propidium iodide staining-based flow cytometric analysis (reference value: 95.2%); assay type: functional; settings: MG-63, 24 h, read-out: Activity
MG-63 [10] = assay: Induction of apoptosis in human MG63 cells assessed as necrotic cells at 2 uM after 24 hrs by annexin V-FITC/propidium iodide staining-based flow cytometric analysis (reference value: 0.8%); assay type: functional
[11] = biological target: T1, L-lactate dehydrogenase A chain; assay: Binding affinity to LDHA (unknown origin) by ITC analysis
Summary of the method: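 LDHA diluted to 10 μM in 50 mM Hepes pH 7.2, 100 mM NaCl, 2 mM DTT, 1% DMSO (250 μL in cell); ligand at 100 μM in the same buffer titrated in 2.5 μL injections at 25 °C. One-site model fit gives the binding parameters.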

MG-63 [12] = assay: Induction of apoptosis in human MG63 cells assessed as necrotic cells at 5 uM after 24 hrs by annexin V-FITC/propidium iodide staining-based flow cytometric analysis (reference value: 0.8%); assay type: functional
MG-63 [13] = assay: Induction of apoptosis in human MG63 cells assessed as viable cells at 5 uM after 24 hrs by annexin V-FITC/propidium iodide staining-based flow cytometric analysis (reference value: 95.2%); assay type: functional; settings: MG-63, 24 h, read-out: Activity
[14] = biological target: T1, L-lactate dehydrogenase A chain; assay: Inhibition of LDHA in human MG63 cells assessed as increase in oxygen consumption rate at 2 to 10 uM after 6 hrs by XF24 extracellular flux analyzer based assay; assay type: cell-based; summary of the method: as §1
[15] = biological target: T1, L-lactate dehydrogenase A chain; assay: Inhibition of LDHA in human MG63 cells assessed as decrease in lactate levels after 4 hrs; assay type: cell-based
Summary of the method: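 MG-63 cells (3×10^5/well, 6-well) were plated overnight and treated for 4 h at 2, 5, 8, 10 and 12 μM, with 10 μM for the reference. Medium was centrifuged for 5 min and 1 mL assayed for lactate on a Nova Bioprofile Flex analyzer. IC50 was derived from the dose-response.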

MG-63 [16] = assay: Induction of apoptosis in human MG63 cells assessed as early apoptotic cells at 2 uM after 24 hrs by annexin V-FITC/propidium iodide staining-based flow cytometric analysis (reference value: 0.8%); assay type: functional
MG-63 [17] = assay: Induction of apoptosis in human MG63 cells assessed as viable cells at 10 uM after 24 hrs by annexin V-FITC/propidium iodide staining-based flow cytometric analysis (reference value: 95.2%); assay type: functional; settings: MG-63, 24 h, read-out: Activity
MG-63 [18] = assay: Induction of apoptosis in human MG63 cells after 24 hrs by annexin V-FITC/propidium iodide staining-based flow cytometric analysis; assay type: functional, cell-based
MG-63 [19] = assay: Induction of apoptosis in human MG63 cells assessed as late apoptotic cells at 2 uM after 24 hrs by annexin V-FITC/propidium iodide staining-based flow cytometric analysis (reference value: 3.2%); assay type: functional
MG-63 [20] = assay: Induction of apoptosis in human MG63 cells assessed as early apoptotic cells at 5 uM after 24 hrs by annexin V-FITC/propidium iodide staining-based flow cytometric analysis (reference value: 0.8%); assay type: functional
MG-63 [21] = assay: Induction of apoptosis in human MG63 cells assessed as early apoptotic cells at 10 uM after 24 hrs by annexin V-FITC/propidium iodide staining-based flow cytometric analysis (reference value: 0.8%); assay type: functional
MG-63 [22] = assay: Induction of apoptosis in human MG63 cells assessed as late apoptotic cells at 5 uM after 24 hrs by annexin V-FITC/propidium iodide staining-based flow cytometric analysis (reference value: 3.2%); assay type: functional

SMILES: COc1c(C)c2c(c(O)c1C/C=C(\C)CCC(=O)NCc1ccc(Cl)cc1)C(=O)OC2
- growth inhibition (GI) (MG-63 [1]): inactive

SMILES: NC(=O)C(=O)O [OXAMATE]
- Ki [2]: 136 µM

SMILES: Cc1cc(=O)c(O)c([C@H](CC(=O)N2CCc3c([nH]c4ccccc34)C2)c2ccnc3ccccc23)o1
- inhibition of growth at 10 µM (MG-63 [1]): 48.7%

- inhibition [3]: 71%
SMILES: CCOC(=O)C[C@H](c1cc(OC)c2c(c1)OCCO2)c1oc(CO)cc(=O)c1O
- inhibition of growth at 10 µM (MG-63 [1]): 67.8%

- IC50 [4]: 2.37 µM
SMILES: O=C1CC(c2c(Cl)cccc2Cl)CC(O)=C1Sc1ccccc1Cl (stereo not given)
- growth inhibition (GI) (MG-63 [1]): inactive

- inhibition [5]: Active
- IC50 [4]: 0.33 µM
- Kd [11]: 0.95 µM
- inhibition [14]: Dose-dependent effect
- IC50 [15]: 7.19 µM
- inhibition [15]: Dose-dependent effect
- inhibition [3]: 94%
SMILES: COCc1cc(=O)c(O)c([C@@H](CC(N)=O)c2cc3ccccc3n(CC(C)C)c2=O)o1
- Activity (MG-63 [6]): 1.2%
- EC50 (MG-63 [7]): 3.35 µM
- Activity (MG-63 [8]): 12.9%
- viability at 2 µM (MG-63 [9]): 94%
- Activity (MG-63 [10]): 0.6%
- Activity (MG-63 [12]): 0.7%
- inhibition of growth at 10 µM (MG-63 [1]): 88.7%
- viability at 5 µM (MG-63 [13]): 89.3%
- Activity (MG-63 [16]): 1%
- viability at 10 µM (MG-63 [17]): 82.9%
- Activity (MG-63 [18]): Dose-dependent effect
- Activity (MG-63 [19]): 4.4%
- Activity (MG-63 [20]): 4.2%
- Activity (MG-63 [21]): 3%
- Activity (MG-63 [22]): 5.8%

SMILES: COC(=O)C[C@H](c1cccc(O)c1)c1oc(CSc2ccccc2OC)cc(=O)c1O
- inhibition of growth at 10 µM (MG-63 [1]): 68.9%
